Assay outcomes: PubChem BioAssay, several laboratories
SENP1 inh = human SENP1 catalytic domain inhibitors, primary screen, biochemical, FRET, uHTS | Sentrin-specific protease 1 (Homo sapiens), Q9P0U3 | 360,000 tested, 0.21% active | AID 624204, 2012 | inhibition, % at 10 µM | recombinant SENP1 catalytic domain, CyPet-SUMO1-YPet FRET cleavage;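 active = inhibition at least 30% at 10 µM, raw YFP signal under a set limit, fluorescence ratio 0.5 to 1.5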;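 note: 0% = enzyme with DMSO and 100% = no enzyme wells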
Target sequence (Q9P0U3 419-644 limits assumed): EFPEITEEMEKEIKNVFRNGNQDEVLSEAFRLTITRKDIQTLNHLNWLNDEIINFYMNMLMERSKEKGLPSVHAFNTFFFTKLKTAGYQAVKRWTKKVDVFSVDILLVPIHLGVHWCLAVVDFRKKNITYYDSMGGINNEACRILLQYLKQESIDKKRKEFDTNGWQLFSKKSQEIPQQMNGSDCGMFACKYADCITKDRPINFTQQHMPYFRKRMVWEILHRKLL
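System: Recombinant human SENP1 catalytic domain, His6-tagged | Incubation: Enzyme reaction for 50 min at room temperature, dark | Medium: Tris pH 8 with BME, BSA, NP40 and catalase | Also added: 25 nM SUMO1 FRET substrate | Compound: 10 µM single point, 0.5% DMSO | Measured by: FRET fluorescence in CFP and YFP emission channels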
TPT1 inh = Candida albicans TPT1 enzyme inhibitors, primary screen, biochemical, fluorescence polarization. tRNA 2'-phosphotransferase TPT1 (Candida albicans SC5314). recombinant caTPT1, FP RNA substrate dephosphorylation. inhibition, % at 5 µM. 300,000 tested, 0.81% active;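 active = inhibition above the mean of all tested compounds plus 3 SD, set per screening campaign, cut at about 24% in these data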;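 note: plate controls were DMSO alone for no effect and ferristatin control at 100 nM for full effect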
HNF4A DNA FP = change in binding of human HNF4A to DNA, primary screen, biochemical, fluorescence polarization, FITC-DNA | activity change, % at 10 µM | 360,000 tested, 0.3% active | AID 1224865, 2016 | 1 h | Hepatocyte nuclear factor 4-alpha (Homo sapiens), P41235; in the data active = activity change above about 30%, passing the limit was not always enough
Rpn11 block = Rpn11 (PSMD14) deubiquitinase inhibitors, primary screen, biochemical, fluorescence polarization, uHTS | 26S proteasome non-ATPase regulatory subunit 14 (Homo sapiens), O00487 | human 26S proteasome, Ub4-pepOG fluorescence polarization; 20S core pre-blocked with epoxomicin | inhibition, % at 20 µM | 360,000 tested, 0.59% active;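 active = inhibition at 20 µM, scaled to each plate's controls, above about 33%, limit read from the data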
Target sequence (O00487 whole entry, looked up): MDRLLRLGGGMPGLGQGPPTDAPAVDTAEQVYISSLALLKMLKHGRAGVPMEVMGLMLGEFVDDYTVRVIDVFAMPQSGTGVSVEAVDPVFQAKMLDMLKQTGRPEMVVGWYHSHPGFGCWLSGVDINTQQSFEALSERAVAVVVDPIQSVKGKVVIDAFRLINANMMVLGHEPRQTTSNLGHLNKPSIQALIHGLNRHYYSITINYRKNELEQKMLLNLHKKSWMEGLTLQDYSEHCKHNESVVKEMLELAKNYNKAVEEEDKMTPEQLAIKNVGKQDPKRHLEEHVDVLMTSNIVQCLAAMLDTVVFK
CSN deneddyl inh = inhibitors of CSN-mediated cullin deneddylation, primary screen, biochemical, fluorescence polarization, uHTS; COP9 signalosome complex subunit 5 (Homo sapiens), Q92905; Purified CSN, SCF-Nedd8-OG deneddylation; inhibition, % at 12.5 µM; 360,000 tested, 0.38% active; AID 651999, 2013;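 active = pattern-corrected inhibition above about 35%, with an unprinted fluorescence ratio check between 0.5 and 1.5, limit read from the data, passing the limit was not always enough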;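 note: 0% = enzyme with substrate and 100% = substrate without enzyme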
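Schedule: reaction 90 min, room temperature / Assay system: HEK293T-derived human Csn5 enzyme / Input: Csn5 at 0.24 nM final / Measure: inhibition of Csn5 cleavage, % / Control set: substrate-only high control, full reaction low control / Technique: fluorescence polarization of the substrate / Buffer or medium: Tris/NaCl/DTT buffer, pH 7.5 / Reagent: SCFSkp2-Nedd8OG substrate at 10 nM final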
An asterisk follows results filed as active; . = no result shown. An excerpt weighted towards active compounds, which were near 1.6% of everything screened.

SMILES	SENP1 inh	TPT1 inh	HNF4A DNA FP	Rpn11 block	CSN deneddyl inh
CCC(=O)Nc1nc(C)c(Oc2ccccc2)c(=O)[nH]1	1	1	4	1	105*
O=C(Nc1ccccc1F)Nc1ccccc1OC(F)F	0	-2	0	-3	-2
COc1ccc(Cn2c(O)c(/C=N/NC(=O)c3cccnc3)c3ccccc3c2=O)cc1	-28	.	44*	.	31
N#Cc1ccc(COc2ccc(CCO)cc2-n2nc3ccccc3n2)cc1	1	5	-1	-3	100*
CC(C)CN(CC(C)C)C1=N/C(=C\c2ccco2)C(=O)N1c1ccccc1	-26	10	1	21	39*
COc1ccccc1N=NNc1ccc(S(=O)(=O)NC(C)=O)cc1	0	.	2	7	-3
N#C/C(=C\c1ccc(C(=O)O)cc1)c1nc2sc3c(c2c(=O)[nH]1)CCCC3	-31	.	11	.	70*
O=c1oc2cc(O)c(Cl)cc2c2ccccc12	35	0	-2	-6	-7
Cc1c(C(=O)Nc2nc(-c3ccccn3)cs2)oc2ccccc12	-20	.	-1	42*	7
O=C(CN1CCN(C(=O)c2cccs2)CC1)Nc1ccc(Br)cc1	0	2	2	-4	-3
CCN1C(=O)/C(=C/c2cn(C)nc2C)SC1=S	-12	5	0	2	5
COc1ccccc1Cc1c(-c2ccco2)nc2ccc(Cl)cn12	-5	.	-3	20	36*
N=c1c(S(=O)(=O)c2ccc(Br)cc2)cc2c(=O)n3ccccc3nc2n1Cc1ccco1	-28	13	-35	15	28
C=CCCC(=O)N1C[C@H]2CON(C)[C@H]2C[C@H]1c1ccccc1Br	3	.	-2	18	5
CCOc1ccc(OCc2ccc(C(=O)N3CCCCC3)o2)cc1	3	-4	36*	0	-3
CCOC(=O)c1cc(-c2ccccc2)n(CCC(=O)N2CCN(c3ccccn3)CC2)c1C	2	1	1	-21	2
CCOC(=O)COc1cc(=O)n(CC)c2ccccc12	3	-5	-1	0	108*
CC(C)C[C@@H]1CN(CCCC[C@H]2CNC(=O)C(=O)N2CCC2CCCCC2)C(=O)C(=O)N1Cc1ccccc1	-3	.	2	.	-4
Cc1ccc(OCCN2CCC2(C)C(=O)Nc2ccc3c(c2)OCCO3)cc1 (centres undefined)	1	.	4	3	-7
CSc1nc(-c2ccccc2)cc(C(F)(F)F)c1C#N	1	-2	3	-8	1
CCC(=O)Oc1ccc(C(=O)Nc2ccc3c(c2)C(=O)N(C2CCCCC2)C3=O)cc1	-2	-2	39*	-2	-1
CCN(C1CCS(=O)(=O)C1)S(=O)(=O)c1ccc2ccccc2c1 (centres undefined)	2	-3	0	-3	-2
CCOC(=O)C1=CCN(S(=O)(=O)c2ccccc2)C1c1ccccc1 (centres undefined)	3	.	-1	-2	121*
COc1ccc(NC(=O)CCCn2cc([N+](=O)[O-])cn2)cc1	2	-1	-2	-6	-7
CN(C)c1nc(SCC#N)nc(N2CCOCC2)n1	-9	-6	43*	11	-2
SMILES	SENP1 inh	TPT1 inh	HNF4A DNA FP	Rpn11 block	CSN deneddyl inh
Cc1ccc(S(=O)(=O)NCC(C)n2cncn2)cc1 (centres undefined)	1	-1	0	0	0
Cc1nnc(-c2cccc(Br)c2)c2cn(-c3ccc(Br)cc3)nc12	64	17	63*	38	91
O=C(COC(=O)C1CC2C=CC1C2)NCc1ccco1 (centres undefined)	2	9	-11	-7	35*
Cc1c(OCC(=O)NCCCn2ccnc2)ccc2c3c(c(=O)oc12)CCC3	2	-2	2	-9	-6
CN(C)c1ccc(N/C=C/C(=O)c2ccccc2)cc1	68	16	38*	.	11
CCOC(=O)C1(C)CCCN(C(=O)c2c(F)cccc2F)C1 (centres undefined)	1	.	1	-1	0
COc1ccc(S(=O)(=O)NCc2cccnc2)cc1OC	0	-8	46*	5	-2
CCOC(=O)CSc1nnc(CSc2nc3sc4c(c3c(=O)[nH]2)CCCC4)n1-c1ccccc1	3	-2	34*	26	-10
COc1ccc(C2=Nc3ccccc3N(C(=O)c3ccc4ncccc4c3)C2C(=O)NC2CCCC2)cc1 (centres undefined)	1	.	3	.	-7
COc1ccccc1/C=N/NC(=O)CC(=O)Nc1ccc(Cl)c(Cl)c1	4	-2	44*	11	-3
CCN(CC)Cc1cc(O)c(CN(CC)CC)cc1O	46*	.	-2	-36	-10
CC(NC(=O)/C(C#N)=C1\N=C(NC(=O)c2cccs2)c2ccccc21)c1ccccc1 (centres undefined)	-55	9	55*	16	15
CCc1ccc(C(=O)CSc2nc(N)cc(=O)[nH]2)cc1	2	1	49*	1	5
CCOC(=O)c1[nH]c(C)c(C(=O)Nc2ccc(C)c(F)c2)c1C	0	0	2	3	1
COc1ccccc1Cc1c(-c2ccccc2)nc2c(C)cc(Br)cn12	9	.	9	26	97*
Cc1ccc2[nH]c(O)c(N=Nc3nc4ccccc4s3)c2c1	35*	1	2	10	3
O=C(O)c1ccc(N/N=C/c2cc3ccccc3nc2Cl)cc1	-33	20	10	16	2
CN1CCN(c2nc(C(N)=O)cc(-c3ccccc3)n2)CC1	2	-1	1	39*	0
O=C(O)CSc1nc2ccc(Br)cc2[nH]1	2	.	4	2	70*
Cc1cnc(C(=O)Nc2cccc3ncccc23)cn1	-3	-2	0	1	-3
CCn1cc(C=C2C(=O)c3ccccc3C2=O)c2ccccc21	-24	.	36*	-12	-26
